# Test results reported in PubChem BioAssay AID504383 (The Scripps Research Institute Molecular Screening Center, 2011).
# Screen size: about 2,500 compounds; about 1,200 (48%) were called active.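 Rule for the calls: active = mean activation above the low control average plus 3 SD, as set in the primary screen (cut at about 12% in these data); inactive = the rest.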 So high a share suggests a set chosen from earlier hits. The list shows a part of the results.
# Molecular target: Troponin I, cardiac muscle (Homo sapiens) + Troponin T, cardiac muscle (Homo sapiens) + Troponin C, slow skeletal and cardiac muscles (Homo sapiens) (UniProt P19429+P45379+P63316)
# Test: calcium sensitizers of cardiac thin filaments – biochemical, IANBD-TnC fluorescence, triplicate, confirmation (AID 504383);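 note: 0% = DMSO at 0.472 mM calcium and 100% = DMSO at 2.9 mM calcium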
# Conditions: IANBD-labeled cardiac RTF, Ca2+ sensitivity fluorescence; at 7.2 µM; active compounds read high; scaled from EC20 to saturating calcium; tested at EC20 calcium, 0.472 mM
# How it was run: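 Assay system: labelled regulated thin filaments / Timing: 15 min at 25 °C / Detection: fluorescence intensity of labelled filaments / Measure: fluorescence gain scaled between EC20 and EC100 calcium controls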
row,Compound,activation
1,CCn1c(O)c(/C=N/NC(=O)c2ccncc2)c(=O)n(CC)c1=S,10.1% (inactive)
2,COc1ccccc1N1C(=O)C2C(C(=O)c3ccccc3)=NN(c3ccccc3)C2C1=O (stereo not given),11.7% (active)
3,Cc1cc(-c2ccccc2C(=O)NC2CCCCC2)on1,6.39% (inactive)
4,COc1ccc(/C=N/NC(=O)Cn2c(Cc3ccc(OC)c(OC)c3)nc3ccccc32)cc1,15% (active)
5,Brc1ccc(-c2noc(-c3ccccn3)n2)o1,5.39% (inactive)
6,O=C(c1cccs1)N1CCN=C1SCc1cccc(F)c1,0.56% (inactive)
7,CC[n+]1c(/C=C2\Sc3ccccc3N2C)ccc2cccc(C)c21,6.15% (inactive)
8,COc1ccccc1-c1sc2ccccc2c1-c1ccc(Br)nc1,-1.06% (inactive)
9,Cc1ccccc1C(=O)c1cccn1CC(=O)NCCCN1CC(C)CC(C)C1 (stereo not given),5.75% (inactive)
10,COC(=O)c1ccc(CS(=O)(=O)c2ccc(F)cc2)o1,1.48% (inactive)
11,CCOc1ccc(C(C(=O)NC2CCCCC2)N(C(=O)Cc2cccs2)c2ccc(-n3cnnn3)c(OC)c2)cc1 (stereo not given),3.97% (inactive)
12,CN(C)c1ccc(/C=C2\Oc3ccc(C#Cc4cccc(N)c4)cc3C2=O)cc1,4.36% (inactive)
13,CN1/C(=C\C(=O)c2ccco2)C(C)(C)c2ccccc21,7.09% (inactive)
14,O=C(/C=C/c1nc2ccccc2s1)N1CCCCCC1,35% (active)
15,CCN(CC)c1ccc2cc(-c3nc(-c4cc5ccccc5oc4=O)cs3)c(=O)oc2c1,12% (active)
16,Cc1ccc(S(=O)(=O)/N=C2/NC(=O)/C(=C/c3cc([N+](=O)[O-])ccc3O)S2)cc1,4.75% (inactive)
17,Cc1cc(C)n(C2CCCCC2OC(=O)CCc2ccccc2)n1 (stereo not given),35.8% (active)
18,COc1ccc(Sc2ccc(-c3nc4cnccn4c3NC3CCCCC3)cc2OC)cc1,3.89% (inactive)
19,O=C(CSCc1c(F)cccc1Cl)Nc1ccccc1C(=O)N1CCOCC1,11.5% (inactive)
20,O=C(c1ccccc1)[C@@H]1[C@@H]2C(=O)N(c3ccc(F)cc3)C(=O)[C@@H]2C2CCCN21 (stereo not given in full),22.7% (active)
21,CNC(=S)N1N=C(c2ccc(Br)cc2)CC1c1ccc(N(C)C)cc1 (stereo not given),31% (active)
22,CC1CC(C)CN(C(=O)COC(=O)CCc2nc3ccccc3c(=O)[nH]2)C1 (stereo not given),8.84% (inactive)
23,O=S(=O)(CCN(CCS(=O)(=O)C(F)(F)F)CC1CCCO1)C(F)(F)F (stereo not given),17.5% (active)

row,Compound,activation
1,N#C/C(=C\N1CCN(Cc2ccc3c(c2)OCO3)CC1)c1nc2ccccc2s1,17.4% (active)
2,COc1ccc(-c2cc(C(F)(F)F)nc(S(=O)(=O)CCCC(=O)Nc3cc(C)on3)n2)cc1OC,16.4% (active)
3,CC(=O)C1=C(C)N(Cc2ccccc2)C(=O)N[C@@H]1c1cccc(C(F)(F)F)c1,8.59% (inactive)
4,CCOc1ccc(NC(=O)c2cccc(OC(=S)N3CCOCC3)c2)cc1,3.8% (inactive)
5,C=C1CCN([C@@H](Cc2ccccc2)C(=O)O)S(=O)(=O)c2ccccc21,15.6% (active)
6,Cc1ccc(N2C(=O)C3C(C(=O)c4ccccc4)=NN(c4ccccc4)C3C2=O)cc1 (stereo not given),29.5% (active)
7,CCN(CC(=O)N1CCCC1)S(=O)(=O)c1ccc(OC)cc1,262% (active)
8,COc1ccc2[nH]c3c(c2c1)CCN1C(=O)C(CC(=O)NCCCn2ccnc2)C[C@H](C(=O)N2CCCCC2)[C@@]31C (stereo not given in full),6.39% (inactive)
9,CC(OC(=O)/C(C#N)=C/c1ccc(N(C)C)cc1)C(=O)N(C)Cc1ccccc1 (stereo not given),18.4% (active)
10,CC(=O)Nc1ccc(NC(=O)C(C)OC(=O)/C(C#N)=C/c2ccc(N(C)C)cc2)cc1 (stereo not given),17% (active)
11,COC1C(CO)OC(n2c3c(Cl)cccc3c3c4c(c5c6cccc(Cl)c6[nH]c5c32)C(=O)NC4=O)C(O)C1O (stereo not given),2.74% (inactive)
12,COc1ccc(-c2c3c(=O)n(C)c(=O)n(C)c3cn2-c2cccc(OC)c2)cc1,1.1% (inactive)
13,COc1ccc(C2NN=C(c3c[nH]c4ccccc34)C2O)cc1 (stereo not given),36.2% (active)
14,CCC(=Cc1ccccc1OC)c1ccncc1,17.2% (active)
15,COC(=O)c1c(NC(=O)CN2CCN(c3cccc(Cl)c3)CC2)sc(C)c1C,13.4% (active)
16,Cc1onc(-c2ccccc2)c1C(=O)Nc1nc(-c2cc(F)ccc2F)cs1,-0.1% (inactive)
17,O=C(N/N=C/c1ccccc1OC(=O)c1ccc2c(c1)OCO2)c1cccc(F)c1,52.1% (active)
18,C[n+]1cc(C(=O)N2CCCCC2)ccc1/C=C/c1c[nH]c2ccccc12,8.02% (inactive)
19,C/C(Cn1cnc([N+](=O)[O-])n1)=N\NC(=O)c1cccc(F)c1,8.55% (inactive)
20,O=C(CNCc1cccs1)Nc1ccc(S(=O)(=O)N2CCCCC2)cc1,66.4% (active)
21,CN(C)c1ccc(/C=C/C(=O)c2ccc(O)cc2)cc1,1.84% (inactive)
22,Cn1nc(-c2ccccc2)c(C(=O)Nc2ccc(C(F)(F)F)cc2)c1Cl,26.2% (active)
23,CC(=O)Nc1ccc(Nc2c3c4c(cccc4n(C)c2=O)C(=O)c2ccccc2-3)cc1,26.1% (active)

row,Compound,activation
1,Cn1cccc1/C=C1\SC(=S)N(CC(=O)O)C1=O,14.1% (active)
2,CCN(CC)Cc1c(O)ccc2c1O/C(=C\C=C\c1ccccc1)C2=O,13.5% (active)
3,CC1CC(C)(C)NC(=S)N1CCCC(=O)Nc1ccccc1F (stereo not given),-0.32% (inactive)
4,C/C(=N/Nc1ccnc2cc(Cl)ccc12)c1ccc(N)cc1,18.9% (active)
5,C[C@H]1CCC(=O)N([C@H](CSc2ccc(Br)cc2)Cc2ccccc2)CC1,6.56% (inactive)
6,CCC1SC(=Nc2cccc(C)c2)NC1=O (stereo not given),143% (active)
7,CC(NC(=O)COc1ccc(N(C)S(=O)(=O)c2ccccc2)cc1)c1ccccc1 (stereo not given),8.81% (inactive)
8,S=C1NC2=C(CCC/C2=C\c2ccccc2)C(c2ccccc2)N1 (stereo not given),8.03% (inactive)
9,CC(=O)/C(C=Nc1noc(C)c1Br)=C(\C)O,50.2% (active)
10,Cc1cccc(C)c1NC(=O)CNC(=O)Cc1ccc(Br)cc1,10.9% (inactive)
11,CC(=O)Nc1sc2c(c1-c1nc3ccccc3s1)CCN(C(C)C)C2,10.5% (inactive)
12,Cc1ccc(-n2nnnc2C(=Cc2ccc(N(C)C)cc2)c2nnnn2-c2ccc(C)cc2)cc1,14.4% (active)
13,Cc1cccc(/C=N/n2c(-c3ccncc3)n[nH]c2=S)c1,39.4% (active)
14,COc1ccc(CC/C(C)=N\NC(N)=O)cc1,16.2% (active)
15,O=C(CCC1CCCN(C(=O)C2=CCCC2)C1)N1CCN(c2ccccn2)CC1 (stereo not given),4.61% (inactive)
16,COc1ccc(Nc2cc(C)nc3ccc(OC)cc23)cc1,4.34% (inactive)
17,CN(C)c1ccc(/C=C/C(=O)c2c(O)c3ccccc3oc2=O)cc1,12.3% (active)
18,COc1cccc2c1C(=O)c1c(O)c3c(c(O)c1C2=O)CC(O)(C(C)=O)CC3OC1CC(O)C(O)C(C)O1 (stereo not given),75.5% (active)
19,S=C(NC1CC1)NC1CCCc2ccccc21 (stereo not given),7.09% (inactive)
20,CCOC(=O)C1CCCN(C2=NC(=O)/C(=C/c3ccc(O)c(OC)c3)S2)C1 (stereo not given),-0.88% (inactive)
21,CSc1nnnn1-c1c(C)cc(C)cc1C,3.29% (inactive)
22,CC1C/C(=C/c2cccn2C)C(=O)/C(=C/c2cccn2C)C1 (stereo not given),11.4% (inactive)
23,C=COc1ccc(N2C(=O)c3ccccc3OC2C)cc1 (stereo not given),32.1% (active)

row,Compound,activation
1,Cc1c(C=O)c2ccccn2c1C(=O)c1cccs1,6.64% (inactive)
2,N#C/C(=C/c1ccc(N2CCOCC2)o1)C(=O)N1CCOCC1,10.1% (inactive)
3,C[C@H](CO)N1C[C@H](C)[C@@H](CN(C)Cc2ccc(Oc3ccccc3)cc2)Oc2c(NC(=O)C3CC3)cccc2C1=O,47.7% (active)
4,C/C=C/c1ccc(OCCCNCC(C)O)c(OC)c1 (stereo not given),663% (active)
5,O=C(CN1CCc2ccccc2C1)Nc1cc(S(=O)(=O)N2CCOCC2)ccc1N1CCOCC1,8.9% (inactive)
6,COc1cc(/C=N\NC(=O)CC(=O)NCCc2ccccc2)ccc1O,7.55% (inactive)
7,COc1ccccc1NC(=O)CC(=O)CSc1nnc(-c2ccc(C)cc2)n1-c1ccccc1,3.38% (inactive)
8,CN(Cc1ccccc1)C(=O)c1[nH]cnc1C(=O)NCc1ccccc1,59.9% (active)
9,O=C(N1CCOCC1)N1CCC(n2nnc3ccccc32)CC1,5.64% (inactive)
10,O=C1NC(c2ccco2)Nc2sc3c(c21)CCN(Cc1ccccc1)C3 (stereo not given),11.7% (active)
11,Cc1ccc(C)c(NC(=O)CCN2CCOCC2)c1,0.21% (inactive)
12,O=C(Cn1cnc2c(cnn2-c2ccccc2)c1=O)Nc1ccc(S(=O)(=O)N2CCOCC2)cc1,31% (active)
13,N#Cc1cccc(NC(=O)CSc2ccc3c4c(cccc24)C(=O)c2ccccc2-3)c1,15.7% (active)
14,CC1(C)CC(=O)C2=C(C1)OC(N)=C(C#N)C21CCN(Cc2ccccc2)CC1,12.4% (active)
15,Cc1ccc(NC(=O)c2cc(C(=O)c3cc(Cl)ccc3O)cn(-c3ccc(C)cc3)c2=O)cc1,15.1% (active)
16,COc1cccc(/C(O)=C/c2nc3ccc(C(=O)NCCc4cccc(C)c4)cc3[nH]c2=O)c1,9.81% (inactive)
17,COC(=O)C1=C(C(=O)c2ccc(C)cc2)C(c2ccc(OC)c(OC)c2)n2nnnc2N1 (stereo not given),9.37% (inactive)
18,N#C/C(=C/c1ccc(-c2ccccc2)o1)c1nc(-c2cccs2)cs1,105% (active)
19,COc1ccc(-c2cc3ncc(-c4ccccc4)c(N)n3n2)cc1,15.2% (active)
20,Cc1cc(C)c[n+](-c2[nH]c(=O)sc2/C=N/NC([S-])=Nc2ccccc2)c1,-0.42% (inactive)
21,CCOC(=O)C(C#N)C(c1cccnc1)c1c(C)[nH][nH]c1=O (stereo not given),5.64% (inactive)
